Bioassay records as filed in PubChem BioAssay.
Only some compounds are listed: those with a hit (about 1.2% of all), similar ones and a draw of the others.
TRPML3 ag = human mucolipin-3 channel agonism | Q8TDD5 | activation, % at 3 µM | hit rate 0.29% among 220,000 | AID 1448 | HEK293 TRPML3-YFP, Fluo-8 calcium fluorescence; 100% = the carbachol control signal;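 active = activation above its plate's cutoff, the mean activation of the plate's test wells plus 3 SD, cut at about 12% in these data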;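 note: 0% = DMSO only wells and 100% = carbachol wells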
Target sequence (Q8TDD5 whole entry, looked up): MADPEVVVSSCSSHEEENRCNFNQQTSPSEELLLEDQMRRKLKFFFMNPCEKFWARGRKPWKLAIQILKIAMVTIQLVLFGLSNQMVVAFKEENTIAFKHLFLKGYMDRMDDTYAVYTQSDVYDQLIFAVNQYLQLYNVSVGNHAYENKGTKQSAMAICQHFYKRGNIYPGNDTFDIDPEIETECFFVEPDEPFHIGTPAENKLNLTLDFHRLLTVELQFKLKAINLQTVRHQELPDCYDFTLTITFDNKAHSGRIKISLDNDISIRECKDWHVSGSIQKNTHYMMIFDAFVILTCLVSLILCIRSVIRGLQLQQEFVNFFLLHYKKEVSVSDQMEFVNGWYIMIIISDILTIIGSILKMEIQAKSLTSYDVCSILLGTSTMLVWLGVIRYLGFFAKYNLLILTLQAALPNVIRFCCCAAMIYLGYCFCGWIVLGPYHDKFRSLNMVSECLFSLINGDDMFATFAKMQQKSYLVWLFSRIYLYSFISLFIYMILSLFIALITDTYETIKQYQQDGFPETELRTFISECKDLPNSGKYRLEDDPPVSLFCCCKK
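Test system – HEK293 line with stable expression of human TRPML3-YFP channel · Control set – carbachol 87 µM final as high control (100%), DMSO as low control (0%) · Signal – Fluo-8 calcium dye fluorescence, ex 470-495, em 515-575 nm · Incubation – 1-h 37 °C dye load, 5-s basal, 120-s post-compound reads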
CRFR2-BP antag = CRF-BP/CRF-R2 complex antagonism. HEK293 CRF-R2/CRF-BP, CRF-induced calcium fluorescence. inhibition, % at 11.8 µM. hit rate 0.59% among 350,000. AID 588475;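 active = inhibition of the ligand-induced calcium signal above about 50% at the single tested concentration, limit read from the data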
CRFR2-BP ag = agonists of human CRF-binding protein/CRF-R2 receptor complex | hit rate 0.46% among 350,000 | AID 588473 | activation, % at 13.2 µM | HEK293 CRF-R2/CRF-BP, calcium dye fluorescence (FLIPR); percent of saturating CRF peptide response;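 active = activation of at least 50%, plus an integration ratio under a set limit after plate pattern correction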;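 note: plate controls were neutral control wells without compound for no effect and CRF at EC100 for full effect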
TRPN1 ag = activates the zebrafish TRPN1 channel; HEK293 zebrafish TRPN1-YFP, Fluo-8 calcium fluorescence; 100% = response to 87 µM carbachol; hit rate 0.18% among 220,000; activation, % at 3 µM;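 active = activation above its plate's cutoff, the mean activation of test wells on that plate plus 3 SD, cut at about 19% in these data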;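 note: 0% = DMSO alone and 100% = 87 µM carbachol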
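System: zebrafish TRPN1-YFP in HEK293 cells / Dosing: 3 µM single point / Timing: dye loading 1 h at 37 °C, then 30 min room temperature / Signal: Fluo-8 calcium fluorescence, excitation 470-495 nm, emission 515-575 nm / Read-out basis: percent activation from peak over basal fluorescence ratio, control-normalized / Control set: high carbachol 87 µM, low DMSO alone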
* = called active by the depositor; x = no result given.

SMILES	TRPML3 ag	CRFR2-BP antag	CRFR2-BP ag	TRPN1 ag
O=C(N[C@H](C(=O)O)c1ccccc1)C1CCC(Cn2nnc3ccccc3c2=O)CC1 (stereo not given in full)	0	x	x	2
CN(C)c1ccc2c(c1)OC(N)=C(C#N)C2c1cccc(F)c1 (stereo not given)	6	-176	79*	14
Cc1ccccc1NC(=O)Cc1nnc(SCC(=O)N2CCOCC2)n1C	x	0	-1	x
OC(C#CCN1CCCC1)(c1ccccc1)c1cccnc1 (stereo not given)	-1	-7	-1	-1
CC1C(=O)C(C)C(c2cc(Br)ccc2O)NC1c1cc(Br)ccc1O (stereo not given)	x	58*	-1	x
CN1CCN(S(=O)(=O)c2cccc(C(=O)N(C)Cc3cccs3)c2)CC1	x	7	-1	x
CCNc1ccc(Br)cc(C(=O)/C=C/c2c(Cl)cccc2Cl)c1=O	1	1	1	2
COc1ccc(-c2ccc(SCc3ccccn3)nn2)cc1OC	1	-13	-3	2
CN(C(=O)c1cccc(NC(=O)Cc2ccc(NC(=O)C3CCCN(C(=O)CCc4ccccc4)C3)cc2)c1)C1CCCCC1 (stereo not given)	x	67*	-1	x
Cc1ccc(S(=O)(=O)/N=C2/NC(=O)/C(=C/c3ccc(Br)o3)S2)cc1	0	55*	-2	-1
COc1cc2ncnc(NCc3cccc(Cl)c3)c2cc1OC	0	-10	-2	1
Cc1nc2c(c(=O)n1CCC(C)C)c1nc3ccccc3nc1n2CC1CCCO1 (stereo not given)	1	2	1	2
CCOC(=O)N1CCN(c2c(N3CCN(c4cc(C)ccc4C)CC3)c(=O)c2=O)CC1	0	20	-1	0
O=[N+]([O-])c1ccc(-c2ccc(/C=N/Nc3nc(N4CCCCC4)nc(N4CCCCC4)n3)o2)cc1	0	-114	69*	2
Cc1cc(C)c(C)c(S(=O)(=O)Nc2ccccc2C(=O)O)c1C	0	85*	0	0
COc1ccc(/C=C/C(=O)N2CCN(c3ccccn3)CC2)cc1	x	-8	-2	x
Cc1ccc(S(=O)(=O)Nc2ccccc2/C=N/c2nc3ccccc3n2C)cc1	0	71*	-2	-2
Cc1cccc(N2CCN(S(=O)(=O)c3ccc(Cl)nc3)CC2C)c1 (stereo not given)	x	76*	0	x
O=C(NCc1ccco1)C1CC(c2ccccc2O)=NO1 (stereo not given)	-1	-55	77*	-2
C[C@@H](C(=O)NCc1ccccc1)[C@H]1C[C@]1(C)[C@H](NC(=O)OCc1ccccc1)c1ccccc1	-1	15	0	-2
CCOc1ccc2c(c1)/C(=N/N1C(=O)c3ccccc3C1=O)C(=O)N2	1	105*	0	0
Cc1cccnc1NC(=O)C(C)Oc1ccccc1 (stereo not given)	1	80*	0	0
N#C/C(=N\Nc1ccc(Cl)cc1)C(=O)c1ccccc1	4	83*	44	12
CCCCc1ccc(NC=C2C(=O)OC3(CCCCC3)OC2=O)cc1	5	-204	145*	1
CC(=O)Cc1cc(O)c2ccccc2c1OC(=O)c1ccc(Br)cc1	0	68*	-2	-1
SMILES	TRPML3 ag	CRFR2-BP antag	CRFR2-BP ag	TRPN1 ag
N#Cc1c(N)n(-c2ccccc2N)c2nc3ccccc3nc12	1	19	-5	1
Cc1ccc([N+](=O)[O-])cc1S(=O)(=O)N1CCC(C)CC1	0	-1	-1	-1
COc1ccc(CN(C(=O)c2snc(C(N)=O)c2N)C(C(=O)NC2CCCC2)c2ccc(OC)cc2)cc1 (stereo not given)	x	4	-1	x
Cn1c(SCC(=O)c2ccc3c(c2)Cc2ccccc2-3)nnc1-c1ccccc1	1	10	2	0
O=C1C=CC(=O)N1c1ccccc1N1C(=O)C=CC1=O	x	97*	4	x
CCOC(=O)C1=C(COC(=O)c2ccccc2OC(F)F)NC(=O)NC1C (stereo not given)	x	-9	-1	x
CCc1nnc(NS(=O)(=O)c2ccc(NC(=O)c3cccc(Br)c3)cc2)s1	x	-11	0	x
COc1ccc(C2=NN(C)C(=NCc3ccccc3)SC2)cc1	0	62*	-3	1
CS(=O)(=O)N1CCN(C(=O)COc2ccc3ccccc3c2)CC1	1	64*	0	2
CC(C)C(=O)Nc1sc2c(c1C(N)=O)CCN(Cc1ccccc1)C2	x	-25	11	x
C/C(=N\NC(=O)c1cccc(Cl)c1)C1C(=O)c2ccccc2C1=O	0	85*	26	1
CN1C(=O)NC(NC(=O)c2ccco2)(C(F)(F)F)C1=O (stereo not given)	1	-4	-2	-1
CCOC(=O)c1c(C)n(CC(O)CN(CC)CC)c2cc(Br)c(OC)cc12 (stereo not given)	1	20	2	1
Cc1ccccc1OCC(=O)Nc1cccc(S(=O)(=O)NC2=NCCCCC2)c1	x	1	0	x
Brc1cccc(CNCCCN2CCOCC2)c1	2	4	-1	1
CN1C2CCC1/C(=C/c1cccn1C)C(=O)/C2=C\c1cccn1C	4	-268	237*	5
C(=C\c1ccccc1)/CSc1nnc(-c2ccncc2)n1Cc1ccco1	0	39	-2	2
CCOc1ccc(N(CC(=O)NCC2CCCO2)C(=O)CCC(=O)Nc2nccs2)cc1 (stereo not given)	1	52*	2	2
CCCCc1cc(O)c(CCCC)c(O)c1	36*	-51	100*	52*
COCCCNC(=O)CNC(=S)N(Cc1ccc(F)cc1)C1CCCCC1	-1	-13	-1	-1
Cn1ccsc1=NC(=O)c1ccc(Cl)cc1	0	-1	0	0
O=C(COc1cc(Cl)ccc1Cl)N1CCNC1=O	x	51*	-1	x
O=C1C(=Cc2ccncc2)CCCc2ccccc21	x	70*	-2	x
Cc1[nH]c(C)c(S(=O)(=O)NCCc2ccccc2)c1C(=O)N1CCCCC1	x	70*	1	x
COc1ccc(C(=O)NCC(C)(C)N2CCOCC2)cc1S(=O)(=O)NCc1ccc(Cl)cc1	x	-6	1	x
SMILES	TRPML3 ag	CRFR2-BP antag	CRFR2-BP ag	TRPN1 ag
CC(=O)N1CC(C)Sc2ccc(S(=O)(=O)NCc3ccc(F)cc3)cc21 (stereo not given)	x	0	1	x
Cc1ccc(OCCOC(=O)Cn2nc(C)c([N+](=O)[O-])c2C)cc1	0	54*	3	0
CC(=O)Nc1ccc(NC(=O)COc2ccc([N+](=O)[O-])cc2)cc1	1	60*	-1	0
O=C(N/N=C/c1ccc(O)c2ncccc12)c1cccc(Br)c1	1	-193	124*	2
CC1CCC(O)(C(C(=O)O)c2ccccc2)CC1 (stereo not given)	x	-15	-1	x
COc1cc(/C=N/N(C)c2ccccc2)cc(Cl)c1O	-1	53*	-2	-2
